In brackets after ≈: the same amount, converted by molar mass.
Tests used:
[1] = Cytotoxicity against human E6SM cells; type: cell-based; settings: E6SM cells
In short: (§1)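 Uninfected cell cultures exposed to test compounds alongside antiviral assays; minimum cytotoxic concentration (MCC) = concentration causing a microscopically detectable alteration of cell morphology.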

[2] = system: Vesicular stomatitis virus; experiment: Antiviral activity against in Vesicular stomatitis virus in human HEL cells assessed as reduction of virus-induced cytopathogenicity; type: functional
In short: (§2)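 Confluent cell monolayers (E6SM, HEL, HeLa or Vero, per line) inoculated with 100 CCID50 virus; 1 h adsorption, residual virus removed, then incubated with compound at 400, 200, 100 … µg/ml. Cytopathicity scored once complete in untreated virus controls; MIC = concentration inhibiting virus-induced cytopathicity.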

Human alphaherpesvirus 1 [3] = experiment: Antiviral activity against HSV1 KOS in human HEL cells assessed as reduction of virus-induced cytopathogenicity; type: functional; settings: Human alphaherpesvirus 1, KOS; in short: as §2
Human alphaherpesvirus 2 [4] = experiment: Antiviral activity against HSV2 G in human HEL cells assessed as reduction of virus-induced cytopathogenicity; type: functional; settings: Human alphaherpesvirus 2, G; in short: as §2
[5] = system: Mammalian orthoreovirus 1; experiment: Antiviral activity against Reo virus 1 in african green monkey Vero cells assessed as reduction of virus-induced cytopathogenicity; type: functional; in short: as §2
Punta Toro virus = experiment: Antiviral activity against Punta Toro virus in african green monkey Vero cells assessed as reduction of virus-induced cytopathogenicity; type: functional; in short: as §2
Human respirovirus 3 = experiment: Antiviral activity against Parainfluenza 3 virus in african green monkey Vero cells assessed as reduction of virus-induced cytopathogenicity; type: functional; in short: as §2
Human alphaherpesvirus 2 [6] = experiment: Antiviral activity against HSV2 G in human E6SM cells assessed as reduction of virus-induced cytopathogenicity; type: functional; settings: Human alphaherpesvirus 2, G; in short: as §2
Human alphaherpesvirus 1 [7] = experiment: Antiviral activity against thymidine kinase deficient and acyclovir resistant HSV1 KOS in human E6SM cells assessed as reduction of virus-induced cytopathogenicity; type: functional; settings: Human alphaherpesvirus 1, KOS; in short: as §2
[8] = system: Human immunodeficiency virus 2; experiment: Antiviral activity against HIV2 ROD in human MT4 cells assessed as protection against virus-induced cytopathogenicity by MTT assay; type: functional, organism-based; set-up: Activity: concentration or dose not given beside the values; settings: for IC50: Human immunodeficiency virus 2, ROD, MT4
In short: (§3)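 MT-4 cells at 6 × 10⁵ cells/ml infected with HIV-1 IIIB or HIV-2 ROD at 100–300 CCID50; compounds in serial five-fold dilutions, triplicate mock- and virus-infected wells. MTT viability read at 540 and 690 nm after 5 days, median OD of three wells; EC50 = 50% protection from viral cytopathic effect.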

Coxsackievirus B4 [9] = experiment: Antiviral activity against Coxsackie virus B4 in african green monkey Vero cells assessed as reduction of virus-induced cytopathogenicity; type: functional; settings: Enterovirus B; in short: as §2
[10] = system: Vesicular stomatitis virus; experiment: Antiviral activity against in Vesicular stomatitis virus in human E6SM cells assessed as reduction of virus-induced cytopathogenicity; type: functional; in short: as §2
[11] = system: Vesicular stomatitis virus; experiment: Antiviral activity against vesicular stomatitis virus in human HeLa cells assessed as inhibition of virus-induced cytopathogenicity; type: functional; in short: as §2
Sindbis virus = experiment: Antiviral activity against Sindbis virus in african green monkey Vero cells assessed as reduction of virus-induced cytopathogenicity; type: functional; in short: as §2
[12] = Cytotoxicity against human HEL cells assessed as alteration of cell morphology; type: cell-based; in short: as §1
[13] = Cytotoxicity against human HEL cells assessed as reduction of cell growth; type: cell-based
In short: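 HEL cells; CC50 = compound concentration reducing cell growth by 50%.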

Human alphaherpesvirus 1 [14] = experiment: Antiviral activity against thymidine kinase deficient and acyclovir resistant HSV1 KOS in human HEL cells assessed as reduction of virus-induced cytopathogenicity; type: functional; settings: Human alphaherpesvirus 1, KOS; in short: as §2
Human betaherpesvirus 5 [15] = experiment: Antiviral activity against human cytomegalovirus AD169 infected HEL cells assessed as reduction in virus plaque formation; type: functional, organism-based; settings: Human betaherpesvirus 5, AD169, HEL
Coxsackievirus B4 [16] = experiment: Antiviral activity against Coxsackie virus B4 in human HeLa cells assessed as inhibition of virus-induced cytopathogenicity; type: functional; settings: Enterovirus B; in short: as §2
[17] = system: Human immunodeficiency virus 1; experiment: Antiviral activity against HIV1 3B in human MT4 cells assessed as protection against virus-induced cytopathogenicity by MTT assay; type: functional, organism-based; set-up: Activity: concentration or dose not given beside the values; settings: for IC50: Human immunodeficiency virus 1, 3B, MT4; in short: as §3
[18] = Cytotoxicity against human MT4 cells by MTT assay; type: cell-based
In short: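 Mock-infected MT-4 cells (6 × 10⁵ cells/ml) with serial five-fold compound dilutions in triplicate; MTT reduction read at 540 and 690 nm after 5 days, median OD of three wells; CC50 = concentration reducing OD540 of mock-infected control by 50%.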

Human alphaherpesvirus 3 [19] = experiment: Antiviral activity against TK+ VZV OKA infected HEL cells assessed as reduction in virus plaque formation; type: functional, organism-based; settings: Human alphaherpesvirus 3, OKA
Human alphaherpesvirus 1 [20] = experiment: Antiviral activity against HSV1 KOS in human E6SM cells assessed as reduction of virus-induced cytopathogenicity; type: functional; settings: Human alphaherpesvirus 1, KOS; in short: as §2
[21] = Cytotoxicity against human HeLa cells; type: cell-based; in short: as §1
[22] = system: Respiratory syncytial virus; experiment: Antiviral activity against respiratory syncytial virus in human HeLa cells assessed as inhibition of virus-induced cytopathogenicity; type: functional; in short: as §2
Vero = experiment: Cytotoxicity against african green monkey Vero cells; type: cell-based; settings: chlorocebus sabaeus; in short: as §1
Human betaherpesvirus 5 [23] = experiment: Antiviral activity against human cytomegalovirus Davis infected HEL cells assessed as reduction in virus plaque formation; type: functional, organism-based; settings: Human betaherpesvirus 5, Davis
Human alphaherpesvirus 3 [24] = experiment: Antiviral activity against TK- VZV 07/1 infected HEL cells assessed as reduction in virus plaque formation; type: functional, organism-based; settings: Human alphaherpesvirus 3, 07/1, HEL

Row | Structure (SMILES) | MCC [1] [µg/mL] | MIC [2] [µg/mL] | MIC (Human alphaherpesvirus 1 [3]) [µg/mL] | MIC (Human alphaherpesvirus 2 [4]) [µg/mL] | MIC [5] [µg/mL] | MIC (Punta Toro virus) [µg/mL] | MIC (Human respirovirus 3) [µg/mL] | MIC (Human alphaherpesvirus 2 [6]) [µg/mL] | MIC (Human alphaherpesvirus 1 [7]) [µg/mL] | MIC (Coxsackievirus B4 [9]) [µg/mL] | MIC [10] [µg/mL] | MIC [11] [µg/mL] | MIC (Sindbis virus) [µg/mL] | MCC [12] [µg/mL] | CC50 [13] [µg/mL] | MIC (Human alphaherpesvirus 1 [14]) [µg/mL] | EC50 (Human betaherpesvirus 5 [15]) [µg/mL] | MIC (Coxsackievirus B4 [16]) [µg/mL] | EC50 (Human alphaherpesvirus 3 [19]) [µg/mL] | MIC (Human alphaherpesvirus 1 [20]) [µg/mL] | other results
1 | CCNC(=S)Nc1ccc(OCc2n[nH]c(=S)n2-c2ccccc2)cc1 | > 400 | > 400 | > 400 | > 400 | > 80 | > 80 | > 80 | > 400 | > 400 | 80 (≈ 208 µM) | > 400 | > 80 | > 80 | > 400 | > 50 | > 400 | > 100 | > 80 | > 100 | > 400 | Activity [8]: 11%; IC50 [8]: > 19.4 µg/mL; Activity [17]: 1%; IC50 [17]: > 15 µg/mL; CC50 [18]: 22 µg/mL (≈ 57.1 µM); MCC [21]: 400 µg/mL; MIC [22]: > 80 µg/mL; Activity (Vero): 400 µg/mL; EC50 (Human betaherpesvirus 5 [23]): > 100 µg/mL; EC50 (Human alphaherpesvirus 3 [24]): > 100 µg/mL
2 | Nc1nc2c(ncn2COC(CO)CO)c(=O)[nH]1 [GANCICLOVIR] | > 100 | > 100 | 0.032 (≈ 0.125 µM) | 0.032 (≈ 0.125 µM) | – | – | – | 0.032 (≈ 0.125 µM) | 2.4 (≈ 9.4 µM) | – | > 100 | – | – | > 100 | 87 (≈ 341 µM) | 2.4 (≈ 9.4 µM) | 0.64 (≈ 2.51 µM) | – | – | 0.032 (≈ 0.125 µM) | EC50 (Human betaherpesvirus 5 [23]): 1.9 µg/mL (≈ 7.44 µM)
3 | CNC(=S)Nc1ccc(OCc2n[nH]c(=S)n2-c2ccccc2)cc1 | > 400 | > 400 | > 400 | > 400 | > 80 | > 80 | > 80 | > 400 | > 400 | > 80 | > 400 | > 80 | > 80 | > 400 | > 50 | > 400 | > 100 | > 80 | > 100 | > 400 | Activity [8]: 2%; IC50 [8]: > 113 µg/mL; Activity [17]: 0.5%; IC50 [17]: > 83.5 µg/mL; CC50 [18]: ≥ 83.5 µg/mL; MCC [21]: 400 µg/mL; MIC [22]: > 80 µg/mL; Activity (Vero): 400 µg/mL; EC50 (Human betaherpesvirus 5 [23]): > 100 µg/mL; EC50 (Human alphaherpesvirus 3 [24]): > 100 µg/mL
4 | O=c1[nH]c(=O)n([C@H]2C[C@H](O)[C@@H](CO)O2)cc1/C=C/Br [BRIVUDINE] | > 400 | > 400 | 0.0768 (≈ 0.231 µM) | 80 (≈ 240 µM) | > 400 | > 400 | > 400 | 80 (≈ 240 µM) | > 400 | > 400 | > 400 | > 400 | > 400 | > 400 | – | > 400 | – | > 400 | 0.02 (≈ 0.06 µM) | 0.0768 (≈ 0.231 µM) | MCC [21]: ≥ 400 µg/mL; MIC [22]: > 400 µg/mL; Activity (Vero): > 400 µg/mL; EC50 (Human alphaherpesvirus 3 [24]): 25 µg/mL (≈ 75 µM)

Reference: ChEMBL document CHEMBL1149790, “Synthesis of some novel thiourea derivatives obtained from 5-[(4-aminophenoxy)methyl]-4-alkyl/aryl-2,4-dihydro-3H-1,2,4-triazole-3-thiones and evaluation as antiviral/anti-HIV and anti-tuberculosis agents” (Eur J Med Chem, 2008)
